For one assay, the target named is Glutamate receptor 2 (Homo sapiens, UniProt P42262). Put plainly: Positive allosteric modulation of GluA2 (Q) flop isoform (unknown origin) expressed in HEK293 cells assessed as potentiation of glutamate-evoked calcium flux by fluo-4/AM dye-based fluorescence assay. It counts as cell-based. Background: A change in cytosolic calcium serves as a functional read-out for many receptors and channels.

The species named for assay [1] is Rattus norvegicus. Put plainly: Induction of dimerization of rat N-terminal His-tagged/15N-labeled GluA2-LBD-N775S mutant expressed in Escherichia coli Origami B (DE3) at 90 uM by NMR spectroscopy.
Assay [2] is filed under the species Rattus norvegicus. In words: Induction of dimerization of rat N-terminal His-tagged GluA2-LBD-N775S mutant expressed in Escherichia coli Origami B (DE3) assessed as dimerization constant by small-angle X-ray scattering method. An outline of the steps:
(§1)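 1 μL modulator in DMSO was added to 29 μL protein. Samples were held at 4 °C and read on the CHESS G1 beamline, three replicates averaged, with buffer subtraction.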

Assay [3] is filed under the species Rattus norvegicus. Put plainly: Induction of dimerization of rat N-terminal His-tagged GluA2-LBD-N775S mutant expressed in Escherichia coli Origami B (DE3) assessed as intrinsic binding constant by small-angle X-ray scattering method. In a few lines:
as §1

Active and inactive are the calls of the source. The rule behind the calls is not given here.

Chain of Glutamate receptor 2 (P42262 whole entry, canonical isoform): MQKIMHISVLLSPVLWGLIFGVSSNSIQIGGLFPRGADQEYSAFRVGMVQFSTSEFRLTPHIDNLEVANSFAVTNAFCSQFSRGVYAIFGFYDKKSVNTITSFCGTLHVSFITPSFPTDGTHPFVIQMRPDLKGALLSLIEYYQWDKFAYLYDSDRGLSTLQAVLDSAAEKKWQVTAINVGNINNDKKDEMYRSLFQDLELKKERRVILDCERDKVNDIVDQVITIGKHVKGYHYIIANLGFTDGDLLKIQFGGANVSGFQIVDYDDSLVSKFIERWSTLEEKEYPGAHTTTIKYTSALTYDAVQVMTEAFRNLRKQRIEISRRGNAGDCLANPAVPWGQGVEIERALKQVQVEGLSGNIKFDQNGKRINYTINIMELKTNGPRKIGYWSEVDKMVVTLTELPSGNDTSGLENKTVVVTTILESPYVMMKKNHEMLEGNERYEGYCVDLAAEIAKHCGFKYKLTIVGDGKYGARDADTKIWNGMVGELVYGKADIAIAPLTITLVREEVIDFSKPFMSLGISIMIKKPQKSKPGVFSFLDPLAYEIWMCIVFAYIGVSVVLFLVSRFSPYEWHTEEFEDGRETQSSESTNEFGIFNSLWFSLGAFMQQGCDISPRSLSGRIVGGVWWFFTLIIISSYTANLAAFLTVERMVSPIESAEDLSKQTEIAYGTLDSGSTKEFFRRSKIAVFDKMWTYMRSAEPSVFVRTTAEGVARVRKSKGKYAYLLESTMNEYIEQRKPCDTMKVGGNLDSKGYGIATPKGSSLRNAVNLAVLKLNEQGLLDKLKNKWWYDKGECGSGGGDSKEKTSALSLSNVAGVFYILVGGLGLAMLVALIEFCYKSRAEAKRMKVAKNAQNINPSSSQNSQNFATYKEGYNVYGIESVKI

Turning to `O=S1(=O)NCN(C2CC2)c2ccc(Oc3ccccc3)cc21`, the EC50 at Glutamate receptor 2 (read-out: EC50) came to 710 nM.
For `COc1cccc(Oc2ccc3c(c2)S(=O)(=O)NCN3C2CC2)c1`, the result in the assay filed under Rattus norvegicus [1] was Active. The K was 32 mM in the assay listed under Rattus norvegicus [2] and 5 ×10⁻¹¹ M in the assay listed under Rattus norvegicus [3]. Also, at Glutamate receptor 2 (read-out: EC50), the EC50 stood at 2 nM.
As for `Cc1ccccc1Oc1ccc2c(c1)S(=O)(=O)NCN2C1CC1`, the EC50 on Glutamate receptor 2 (read-out: EC50) is 15600 nM.
Same read-out and setting: next, `CC1N(C)c2ccc(Cl)cc2S(=O)(=O)N1C` (stereo not drawn): 18700 nM.
Take `Cc1ccccc1Oc1ccc2c(c1)S(=O)(=O)NCN2C`: the EC50 on Glutamate receptor 2 (read-out: pEC50 (converted)) was over 10000 nM.
Take `Cc1ccc(Oc2ccc3c(c2)S(=O)(=O)NCN3C)cc1`: at Glutamate receptor 2 (read-out: EC50), the EC50 is 950 nM.
Still for that read-out and setting: next, `COc1cccc(Oc2ccc3c(c2)S(=O)(=O)NCN3C)c1`: 370 nM.
On to `O=S1(=O)NCN(CCF)c2ccc(Cl)cc21`, for which the K in the assay filed under Rattus norvegicus [3] came to 2 ×10⁻⁶ M. Further, at Glutamate receptor 2 (read-out: EC50), the EC50 stood at 20400 nM.
`Cc1cccc(Oc2ccc3c(c2)S(=O)(=O)NCN3C)c1`: the EC50 on Glutamate receptor 2 (read-out: EC50) turned out to be 390 nM.
Same read-out and setting: next, `N#Cc1cccc(Oc2ccc3c(c2)S(=O)(=O)NCN3C2CC2)c1`: 450 nM; `COc1ccc(Oc2ccc3c(c2)S(=O)(=O)NCN3C2CC2)cc1`: 1820 nM.
Take `COc1ccccc1Oc1ccc2c(c1)S(=O)(=O)NCN2C1CC1`: the EC50 on Glutamate receptor 2 (read-out: EC50) was 15600 nM.
On the same count and under the same terms, next, `COc1ccc(Oc2ccc3c(c2)S(=O)(=O)NCN3C)cc1`: 5900 nM.
For `COc1ccccc1Oc1ccc2c(c1)S(=O)(=O)NCN2C`, the EC50 on Glutamate receptor 2 (read-out: EC50) is over 10000 nM.
On to `O=S1(=O)NCN(C2CC2)c2ccc(F)cc21`, for which the K in the assay listed under Rattus norvegicus [3] stood at 9 ×10⁻⁷ M. In addition, the EC50 at Glutamate receptor 2 (read-out: EC50) stood at 810 nM.
For the compound `CN1CNS(=O)(=O)c2cc(Oc3ccccc3)ccc21`, the EC50 on Glutamate receptor 2 (read-out: EC50) was found to be 7620 nM.
On the same count and under the same terms, next, `Cc1ccc(Oc2ccc3c(c2)S(=O)(=O)NCN3C2CC2)cc1`: 3190 nM; `Cc1cccc(Oc2ccc3c(c2)S(=O)(=O)NCN3C2CC2)c1`: 50 nM.
